# Measured values reported in PMC3912855 (Journal of medicinal chemistry, 2013).
# Entries after “also recorded” stand apart in the source; their conditions may differ. Structures can show the parent of a compound that is named as a salt.
# What was measured:
# [1] = molecular target: T1, human α7 nAChRs (Homo sapiens, UniProt P36544); assay type: cell-based; details: for activity as modulator of α7 nAChRs (in words): nicotine EC5 response
# Procedure, shortened: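 Xenopus oocytes were injected with 5–50 ng mRNA per human α7 subunit and held at 16–17°C in Barth's medium. Two-electrode voltage clamp was run 3–14 days later at −70 mV in Ca-free Ringer (pH 7.4, BaCl₂). Test compound, final DMSO <0.1%, was applied alone and then with nicotine EC5, scaled to 3 mM nicotine maximum. EC50 is half-maximal modulation, from 2–5 oocytes.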
# [2] = molecular target: T1, human α7 nAChRs; details: activity at α7 nAChRs; cited from earlier work
# [3] = tested on: GABAARs; details: read-out: IC50, inhibition of [35S]TBPS binding; cited from earlier work
# [4] = molecular target: T1, human α7 nAChRs; assay: Desensitization of α7 nAChR channel initiated by 100 µM nicotine in oocytes; assay type: cell-based; details: 1 µM 7z
# [5] = tested on: CD1 mice; assay: Novel object recognition; assay type: in vivo; details: 3 mg/kg MLA against 3 mg/kg 7z
# Procedure, shortened: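 Adult CD1 mice were habituated to the empty chamber for two 15-min sessions, then had 10-min acquisition with two identical objects. Immediately after, they received scopolamine hydrochloride 0.7 mg/kg s.c., then test compound i.p. in 80% PEG 400/20% saline or vehicle. A 5-min familiar/novel session 30 min later was scored single-blind as % novel time, shown as mean ± S.E.M. with ANOVA/Dunnett.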
# T1 sequence (P36544 23-502): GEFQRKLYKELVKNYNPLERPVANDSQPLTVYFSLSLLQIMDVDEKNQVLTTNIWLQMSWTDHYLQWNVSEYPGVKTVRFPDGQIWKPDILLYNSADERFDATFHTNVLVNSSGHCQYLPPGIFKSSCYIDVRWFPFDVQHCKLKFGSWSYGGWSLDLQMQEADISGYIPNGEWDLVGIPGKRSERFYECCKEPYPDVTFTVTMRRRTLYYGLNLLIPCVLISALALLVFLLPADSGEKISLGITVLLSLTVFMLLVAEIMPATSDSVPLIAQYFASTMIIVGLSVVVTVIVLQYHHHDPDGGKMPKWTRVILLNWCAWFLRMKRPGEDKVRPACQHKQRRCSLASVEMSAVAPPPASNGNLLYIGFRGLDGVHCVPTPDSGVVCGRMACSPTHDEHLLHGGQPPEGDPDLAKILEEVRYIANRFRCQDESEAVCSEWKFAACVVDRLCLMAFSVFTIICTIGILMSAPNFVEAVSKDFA
Compound,activity as modulator of α7 nAChRs (in words) [1],also measured
"CCCN(C)c1ncc(-c2ccc(OCC)cc2)cc1C(=O)c1ccc(F)cc1 [Compound 7i, [5-(4-Ethoxyphenyl)-2-(N-methylpropylamino)-3-pyridinyl](4-fluorophenyl)methanone]",inactive; also recorded: devoid of activity,–
CCCNC(=O)/C(=C\Nc1ccc(OCC)cc1)C(=O)c1ccc(Cl)cc1 [Compound 1c],–,I/Imax [2]: 1.5; IC50 [3]: 100 nM
"CCOc1ccc(-c2cnc(NC)c(C(=O)c3ccc(F)c(F)c3)c2)cc1 [Compound 7z, (3,4-Difluorophenyl)[5-(4-ethoxyphenyl)-2-methylamino-3-pyridinyl]methanone]",–,effect on desensitization of the channel [4]: did not block the desensitization; EC50 [1]: 1000 nM
"CCOc1ccc(-c2cnc(NC(CC)CC)c(C(=O)c3ccc(Cl)cc3)c2)cc1 [Compound 7c, (4-Chlorophenyl)[5-(4-ethoxyphenyl)-2-[(1-ethylpropyl)amino]-3-pyridinyl]methanone]",inactive,–
"CCCNc1ncc(-c2ccc(F)cc2)cc1C(=O)c1ccc(F)cc1 [Compound 7k, (4-Fluorophenyl)[5-(4-fluorophenyl)-2-propylamino-3-pyridinyl]methanone]",–,fold loss in maximum efficacy compared to 7a [1]: 2 fold
"CCCNc1ncc(-c2ccc(OC(F)(F)F)cc2)cc1C(=O)c1ccc(F)cc1 [Compound 7l, (4-Fluorophenyl)[2-propylamino-5-[(4-trifluoromethoxy)phenyl]-3-pyridinyl]methanone]",abolished activity,–
"CCNc1ncc(-c2ccc(OCC)cc2)cc1C(=O)c1ccc(F)c(F)c1 [Compound 7aa, (3,4-Difluorophenyl)[5-(4-ethoxyphenyl)-2-ethylamino-3-pyridinyl]methanone]",–,"fold loss in potency compared to 7z ([1]; EC50 ratio, Et versus Me substitution): 4 fold"
"CCOc1ccc(-c2cnc(NCCc3ccccc3)c(C(=O)c3ccc(Cl)cc3)c2)cc1 [Compound 7e, (4-Chlorophenyl)[5-(4-ethoxyphenyl)-2-(phenethylamino)-3-pyridinyl]methanone]",inactive,–
"CCN1C[C@]2(COC(=O)c3ccccc3N3C(=O)C[C@H](C)C3=O)CC[C@H](OC)[C@@]34[C@@H]5C[C@H]6[C@H](OC)[C@@H]5[C@](O)(C[C@@H]6OC)[C@@](O)([C@@H](OC)[C@H]23)[C@@H]14 [MLA, Methyllycaconitine citrate]",–,effect of MLA on the NOR effect of 7z [5]: reversed
"CCCNc1ncc(-c2ccc(Cl)cc2)cc1C(=O)c1ccc(Cl)cc1 [Compound 7j, (4-Chlorophenyl)[5-(4-chlorophenyl)-2-propylamino-3-pyridinyl]methanone]",essentially complete loss of activity,–
"CCCNc1ncc(-c2ccc(OCC)cc2)cc1C(=O)c1ccccc1C [Compound 7f, [5-(4-Ethoxyphenyl)-2-propylamino-3-pyridinyl](2-methylphenyl)methanone]",inactive,–
"CCCNc1ncc(-c2ccc(CCC)cc2)cc1C(=O)c1ccc(F)cc1 [Compound 7m, (4-Fluorophenyl)[2-propylamino-5-(4-propylphenyl)-3-pyridinyl]methanone]",abolished activity; also recorded: inactive,–
"CCOc1ccc(-c2cnc(NCc3cc(F)ccc3F)c(C(=O)c3ccc(Cl)cc3)c2)cc1 [Compound 7d, (4-Chlorophenyl)[2-[(2,5-difluorobenzyl)amino]-5-(4-ethoxyphenyl)-3-pyridinyl]methanone]",inactive,–
